Test results taken from ChEMBL document CHEMBL4613251, “Meliponamycins: Antimicrobials from Stingless Bee-Associated Streptomyces sp” (J Nat Prod, 2020).

Assays:
Leishmania infantum = experiment: Antileishmanial activity against intracellular amastigote stage of Leishmania infantum MHOM/MA/67/ITMAP-263 infected in THP1 cells after 120 hrs by giemsa-staining based inverted microscopic mehod; assay type: functional, organism-based; details: MHOM/MA/67/ITMAP-263, THP-1, 120 h
Method in brief: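 THP-1 monocytes seeded at 2 × 10^4/well and differentiated to macrophages with 20 ng/mL PMA for 72 h (37 °C, 5% CO2). They were then infected with late-stage promastigotes (2 × 10^5/well; promastigotes grown in M199 + 10% FCS, 28 °C). Extracellular parasites were removed after 24 h, and 2-fold serial dilutions from 10 mM DMSO stocks were added for 120 h. Cells were methanol-fixed and Giemsa-stained, and amastigotes per macrophage were counted microscopically as % of untreated control. IC50 from a variable-slope fit; n = 2 biological replicates; miltefosine control.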

Staphylococcus aureus = experiment: Antibacterial activity against Staphylococcus aureus INCAS0039 assessed as reduction in microbial growth by CLSI based broth microdilution method; assay type: functional
Method in brief: (§1)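 MIC by broth microdilution following CLSI guidelines; strains propagated in ISP-2 medium. Compounds added from a 0.125 mg/mL DMSO stock, highest final concentration 6.9 μg/mL, then serial 2-fold dilutions with DMSO diluted alongside. Tetracycline served as positive control for both strains.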

Paenibacillus larvae = experiment: Antibacterial activity against Paenibacillus larvae ATCC 9545 assessed as reduction in microbial growth by CLSI based broth microdilution method; assay type: functional; method in brief: as §1
THP-1 = experiment: Cytotoxicity against human THP1 cells assessed as reduction in cell viability after 120 hrs by alamar blue assay; assay type: cell-based; details: THP-1, 120 h
Method in brief: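 THP-1 cells were seeded at 2 × 10^4/well in RPMI-1640 + 10% FCS with 20 ng/mL PMA and differentiated for 72 h (37 °C, 5% CO2). Serial 2-fold dilutions from 10 mM DMSO stocks were added for 120 h. Alamar Blue was then added for 3 h, and fluorescence was read at ex 536 / em 588 nm as % of untreated control. n = 2 biological replicates; doxorubicin control.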

## CCCCCCCCCCCCCCCCOP(=O)([O-])OCC[N+](C)(C)C [MILTEFOSINE]
Leishmania infantum
  IC50: 2400 nM

## CN(C)[C@@H]1C(O)=C(C(N)=O)C(=O)[C@@]2(O)C(O)=C3C(=O)c4c(O)cccc4[C@@](C)(O)[C@H]3C[C@@H]12 [TETRACYCLINE]
Staphylococcus aureus
  MIC: 0.05 µg/mL
Paenibacillus larvae
  MIC: 7.76 µM

## COc1cccc2c1C(=O)c1c(O)c3c(c(O)c1C2=O)C[C@@](O)(C(=O)CO)C[C@@H]3O[C@H]1C[C@H](N)[C@H](O)[C@H](C)O1 [DOXORUBICIN]
THP-1
  IC50: 1800 nM
